In one series the test system is gastric H,K-ATPase. Conditions: cited from earlier work; for pIC50: read-out: IC50, gastric proton pump activity.
Series [1] concerns the target pig gastric microsomal H,K-ATPase (Sus scrofa, UniProt P19156). The series is described as follows: H,K-ATPase assay. The format is biochemical. Conditions: for Attenuation of H,K-ATPase activity: non-physiological concentrations greater than 10^-7 M (up to 1 μM); for Inhibitory activity against H,K-ATPase: physiological concentrations (10^-9–10^-8 M).
The test system of a further series is gastric damage. As to conditions: up to 100 mg/kg/d p.o., rat; cited from earlier work.
The test system of series [2] is bacteria or mammalian cells; rat bone marrow cells. Conditions: cited from earlier work.
A further series has as its system rat. Conditions: cited from earlier work.
The subject of another series is dogs. Conditions: cited from earlier work.
The next series concerns guinea-pig ileum. As to conditions: cited from earlier work.
The test system of series [3] is IL-8 secretion by human gastric adenocarcinoma (AGS) cells. The series is described as follows: IL-8 secretion by AGS cells. As to conditions: 24 h, read-out: IC50, inhibition of baseline IL-8 secretion. Format: cell-based. In short, it runs like this:
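AGS cells in Ham's F-12 with 10% FBS and antibiotics (37°C, 5% CO2), passages 42–56. Seeded at 50,000 cells/100 μl/well and attached 18 hr, then exposed to test compound with or without IL-1β (1 ng/ml) for 24 hr. Medium IL-8 measured by ELISA. Solvent controls included, solvents <1% final. Triplicates, ≥3 experiments; IC50 from three-parameter logistic fit.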

The test system of another series is rat stomach and blood. As to conditions: cited from earlier work.
In another series the test system is cats. Conditions: cited from earlier work.
The conditions of series [4]: 14C-labeled ML 3000, rats; cited from earlier work.
The subject of series [5] is rabbit gastric parietal cells. The series is described as follows: Acid accumulation assay. Format: cell-based. As to conditions: up to concentrations of 10^-4 M (data not shown).

We go through twelve compounds from paper PMC368434 (BMC Gastroenterology, 2004).

pIC50, pKi: −log10 of the molar value.

pig gastric microsomal H,K-ATPase, sequence (P19156 2-1034 limits assumed): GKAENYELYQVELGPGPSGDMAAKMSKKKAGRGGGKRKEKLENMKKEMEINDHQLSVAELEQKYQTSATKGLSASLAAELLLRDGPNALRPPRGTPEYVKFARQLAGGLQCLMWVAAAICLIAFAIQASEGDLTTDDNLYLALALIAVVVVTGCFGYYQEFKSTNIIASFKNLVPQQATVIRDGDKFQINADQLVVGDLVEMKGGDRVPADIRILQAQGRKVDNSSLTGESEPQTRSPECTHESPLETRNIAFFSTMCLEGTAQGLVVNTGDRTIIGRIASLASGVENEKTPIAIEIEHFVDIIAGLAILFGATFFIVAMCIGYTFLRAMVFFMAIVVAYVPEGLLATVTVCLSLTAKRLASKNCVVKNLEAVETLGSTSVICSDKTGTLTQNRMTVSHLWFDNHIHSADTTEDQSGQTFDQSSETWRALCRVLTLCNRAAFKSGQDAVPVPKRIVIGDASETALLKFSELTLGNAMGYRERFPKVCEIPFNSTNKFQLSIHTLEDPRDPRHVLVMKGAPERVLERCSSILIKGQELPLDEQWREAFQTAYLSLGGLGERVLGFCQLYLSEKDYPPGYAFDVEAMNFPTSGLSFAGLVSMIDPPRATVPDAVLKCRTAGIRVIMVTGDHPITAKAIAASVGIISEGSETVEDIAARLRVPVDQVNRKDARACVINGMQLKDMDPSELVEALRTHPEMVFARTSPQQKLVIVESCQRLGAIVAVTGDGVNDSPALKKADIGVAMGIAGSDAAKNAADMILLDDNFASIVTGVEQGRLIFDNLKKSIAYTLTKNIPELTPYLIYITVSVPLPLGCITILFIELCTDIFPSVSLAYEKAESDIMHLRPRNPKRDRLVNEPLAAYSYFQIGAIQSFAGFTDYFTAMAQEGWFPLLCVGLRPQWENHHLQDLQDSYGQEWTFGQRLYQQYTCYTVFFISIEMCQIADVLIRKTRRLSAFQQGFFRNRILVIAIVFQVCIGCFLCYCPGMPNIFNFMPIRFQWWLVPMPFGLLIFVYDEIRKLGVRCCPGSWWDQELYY
pig gastric microsomal H,K-ATPase, sequence (P18434 whole entry partner): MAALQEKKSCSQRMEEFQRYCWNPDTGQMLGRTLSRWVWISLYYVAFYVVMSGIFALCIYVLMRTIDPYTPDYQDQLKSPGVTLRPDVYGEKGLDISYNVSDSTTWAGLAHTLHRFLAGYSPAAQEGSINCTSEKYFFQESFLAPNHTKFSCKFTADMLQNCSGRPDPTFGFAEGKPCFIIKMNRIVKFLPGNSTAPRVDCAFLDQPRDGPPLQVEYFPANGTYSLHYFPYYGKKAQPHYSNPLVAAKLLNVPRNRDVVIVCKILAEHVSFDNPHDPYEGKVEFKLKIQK

Usually pIC50 stands for the IC50 on a negative log10 scale, so that one unit is a factor of ten. As for `CCCCC[C@H](O)/C=C/[C@H]1[C@H](O)CC(=O)[C@@H]1C/C=C\CCCC(=O)O` [PGE2, prostaglandin E2], the “Inhibitory effect on pig gastric H,K-ATPase” value with gastric H,K-ATPase (pig, previous study) is given as “no inhibitory effect”. Besides, in series [1], the pIC50 is 4.82.

Take `CCCCC/C=C\C\C=C/C=C/C=C/[C@@H](SC[C@H](N)C(=O)NCC(=O)O)[C@@H](O)CCCC(=O)O` [LTD4, leukotriene D4]: in series [1], the “Attenuation of H,K-ATPase activity” value is on record as “significant attenuation” and the “Inhibitory activity against H,K-ATPase” value was “neither leukotriene showed any inhibitory activity”.

With `Cc1c(OCC(F)(F)F)ccnc1C[S+]([O-])c1nc2ccccc2[nH]1` (centres unmarked) [lansoprazole], the pIC50 on gastric H,K-ATPase is 5.68.

For the compound `CCCCC/C=C\C/C=C\C/C=C\C/C=C\CCCC(=O)O` [Arachidonic acid], in [1], the pIC50 is 4.78.

Turning to `COC(=O)c1cc2nc([S+]([O-])Cc3ncccc3C)[nH]c2cc1C` (centres unmarked) [picoprazole], at gastric H,K-ATPase, the pIC50 was 5.70.

Broadly, the pKi is −log10 of the Ki, conventionally taken in molar units. `COc1ccc2c(c1)c(CC(=O)O)c(C)n2C(=O)c1ccc(Cl)cc1` [indomethacin]: the pKi on gastric H,K-ATPase (read-out: Ki, inhibition of gastric H,K-ATPase) is 3.17. Moreover, the “Inhibitory effect on microsomal H,K-ATPase activity” value in [1] (concentrations up to 10^-4 M) was “without inhibitory effects”.

Regarding `CC1(C)Cc2c(-c3ccccc3)c(-c3ccc(Cl)cc3)c(CC(=O)O)n2C1` [ML 3000, [2,2-dimethyl-6-(4-chlorophenyl)-7-phenyl-2,3-dihydro-1H-pyrrolizine-5-yl]-acetic acid], the Gastric damage entry in the series on gastric damage is “no gastric damage”. Moreover, the “Genotoxicity: gene mutation frequencies in bacteria or mammalian cells, unscheduled DNA synthesis, chromosomal aberrations in rat bone marrow cells” value in series [2] is listed as “no effects”. The “Gastric damage and peristaltic disturbance” value in the series on rat (animal models) was “neither gastric damage nor peristaltic disturbance”. In addition, the “Rat locomotor activity or hexobarbital-induced sleep” value in the series on rat is reported as “did not affect”. The “Cardiovascular or respiratory effects” value in the series on rat (rat) and in the series with dogs was “no cardiovascular or respiratory effects” in each case. Further, the Urine output entry in the series with rat (rats) is listed as “small transient reduction”. In the series with guinea-pig ileum, the Spasmogenic response result is recorded as “weak spasmogenic response”. Further, the pIC50 was 6.34 in [3] and 4.79 in series [1]. In [1] (ML 3000 titrated to pHs 2.0 to 7.4 for 30 min, 16.6 μM final concentration), the “Effect of ML 3000 acidification on H,K-ATPase inhibitory profile” value is listed as “no significant effect”. Further, the “Reversibility of H,K-ATPase inhibition” value in [1] (dilution from 100 μM to 3.3 μM) is reported as “reversible”. Further, in the series on rat stomach and blood, the Gastric mucosal injury result is “no gastric mucosal injury”. Moreover, the “Leukocyte adherence in mesenteric venules” value in the series with rat stomach and blood was “no effect”. Also, the “Gastric prostaglandin E2 synthesis” value in the series on rat stomach and blood (rat stomach and blood) is given as “reduces”. Also, the “Inhibition of gastric or blood leukotriene B4 synthesis” value in the series with rat stomach and blood (rat) is “not detected”. The Neuromuscular function result with cats was “without affect”. The Distribution and excretion result in series [4] was “enterohepatic circulation and glucuronide conjugation”.

For the compound `CC(=O)Oc1ccccc1C(=O)O` [acetyl salicylic acid], the “Effect on acid accumulation by isolated rabbit parietal cells” value in [5] is given as “no effect”. Also, in [1] (concentrations up to 10^-3 M), the “Inhibitory effect on microsomal H,K-ATPase activity” value is reported as “without inhibitory effects”.

Consider `CS(=O)(=O)Nc1ccc([N+](=O)[O-])cc1OC1CCCCC1` [NS 398], for which the “Effect on acid accumulation by isolated rabbit parietal cells” value in series [5] is given as “no effect”. Besides, in series [1] (concentrations up to 10^-4 M), the “Inhibitory effect on microsomal H,K-ATPase activity” value is listed as “without inhibitory effects”.

In the case of `COc1ccc2cc([C@H](C)C(=O)O)ccc2c1` [naproxen], the “Inhibitory effect on microsomal H,K-ATPase activity” value in [1] (concentrations up to 10^-4 M) is “without inhibitory effects”.

Regarding `CCCCC/C=C\C[C@@H](O)/C=C/C=C/C=C\[C@@H](O)CCCC(=O)O` [LTB4, leukotriene B4], in series [1], the “Attenuation of H,K-ATPase activity” value was “significant attenuation” and the “Inhibitory activity against H,K-ATPase” value is on record as “neither leukotriene showed any inhibitory activity”.

For `COCCCOc1ccnc(C[S+]([O-])c2nc3ccccc3[nH]2)c1C` (centres unmarked) [rabeprazole], the pIC50 on gastric H,K-ATPase was 7.14.
